From ChEMBL document CHEMBL5104207, “Synthesis, biological evaluation and computational studies of pyrazole derivatives as Mycobacterium tuberculosis CYP121A1 inhibitors” (RSC Med Chem, 2022) come the findings set out here.

≈ marks a conversion by molar mass, not a printed value.

In the experiment the test system is Mycobacterium tuberculosis. Briefly: Antimycobacterial activity against Mycobacterium tuberculosis H37Rv assessed as inhibition of bacterial growth for 5 weeks by spot culture growth inhibition assay. The settings on record: 840 h. It counts as functional. In outline:
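M. tuberculosis H37Rv grown shaking at 37 °C in 7H9 with 0.5% glycerol, 10% OADC and 0.025% Tween 80 to OD 1, then diluted 1:100 and 2 µL spotted. Wells hold 7H10 agar with 0.5% glycerol and 10% OADC plus compound, two-fold serial dilutions in DMSO from 150 μg mL-1. Plates used within 24 h. Incubated 37 °C for five weeks, then MIC90 recorded.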

As a reminder, the MIC90 is the lowest concentration that inhibits either 90% of growth or 90% of the strains tested, depending on the study. Consider `CC(C)Oc1ccc(-c2nn(-c3ccc(Cl)cc3)cc2Cn2ccnc2)cc1`, for which the MIC90 stood at 15.3 µM (≈ 6.01 µg/mL).
